The source made the active and inactive calls. The calls are words filed in the database; no cut-off is given here.
Assays:
MG-63 = experiment: Cytotoxicity against human MG63 cells assessed as cell viability at 10 to 100 uM after 72 hrs by MTT assay; type: functional, cell-based
In short: (§1)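 Sarcosphere-derived CSC cultures exposed 72 h to concentrations from 100 μM down to 0.1 μM. Viability compared with DMSO-only treated cells. IC50 calculated by linear regression.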

HOS = experiment: Cytotoxicity against HOS cells assessed as cell viability at 10 to 100 uM after 72 hrs by MTT assay; type: functional, cell-based; details: Homo sapiens
A673 = experiment: Cytotoxicity against human A673 cells assessed as cell viability at 10 to 100 uM after 72 hrs by MTT assay; type: functional, cell-based; in short: as §1
A204 = experiment: Cytotoxicity against human A204 cells assessed as cell viability at 10 to 100 uM after 72 hrs by MTT assay; type: functional, cell-based
RD = experiment: Cytotoxicity against human RD cells assessed as cell viability at 10 to 100 uM after 72 hrs by MTT assay; type: functional, cell-based
SK-ES1 = experiment: Cytotoxicity against human SK-ES-1 cells assessed as cell viability at 10 to 100 uM after 72 hrs by MTT assay; type: functional, cell-based; in short: as §1
[1] = Cytotoxicity against human SK-ES-1 cells assessed as inhibition of cell viability after 72 hrs by MTT assay; type: functional, SK-ES1
In short: (§2)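 Stem-like cells were taken from sarcosphere cultures and exposed for 72 h to concentrations from 100 μM down to 0.1 μM. Viability was compared with cells given DMSO vehicle alone. IC50 was calculated by linear regression of the dose-response curves.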

[2] = Cytotoxicity against human MG63 cells assessed as inhibition of cell viability after 72 hrs by MTT assay; type: functional, MG-63; in short: as §2

| Structure (SMILES) | Activity (MG-63) | Activity (HOS) | Activity (A673) | Activity (A204) | Activity (RD) | Activity (SK-ES1) | INH [1] [µM] | INH [2] [µM] |
| --- | --- | --- | --- | --- | --- | --- | --- | --- |
| O=c1nc2oc3ccc4ccccc4c3cc-2c(=O)n1-c1ccccc1 | Active | Active | Active | Active | Active | Active | – | – |
| Cn1c(/C=C/C(=O)NO)ccc1/C=C/C(=O)c1cccc(F)c1 | – | – | – | – | – | – | 50.7 | 38.3 |

From ChEMBL document CHEMBL3425488, “Novel histone deacetylase inhibitors induce growth arrest, apoptosis, and differentiation in sarcoma cancer stem cells” (J Med Chem, 2015)
